Measurements as given in ChEMBL document CHEMBL4354849, “[1,2,5]Oxadiazolo[3,4-b]pyrazine-5,6-diamine Derivatives as Mitochondrial Uncouplers for the Potential Treatment of Nonalcoholic Steatohepatitis” (J Med Chem, 2020).
Activity calls are given as the source filed them. The calls are words filed in the database; no cut-off is given here.

Tests used:
L6 = experiment: Induction of mitochondrial uncoupling in rat L6 cells assessed as oxygen consumption rate up to 50 uM measured over 90 mins by oxygen consumption rate by seahorse assay relative to <= 50 uM BAM15; settings: Mitochondria
How it was run: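 L6 rat myoblasts were seeded at 3.5 × 10⁴ cells/well and left to adhere overnight. Medium was switched to unbuffered DMEM with pyruvate and glutamine, pH 7.4, and cells were equilibrated 1 h at 37°C without CO₂. One concentration per well, 2 wells per condition, OCR followed over 90 min. The first three post-injection readings were averaged to build the dose curve. AUC above baseline was expressed relative to BAM15 run on each plate; EC50 came from a Hill fit with the bottom fixed at 100% baseline.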

[1] = Induction of mitochondrial uncoupling in rat L6 cells assessed as oxygen consumption rate measured over 90 mins by oxygen consumption rate by seahorse assay; assay type: mitochondria, Mitochondria
Mus musculus [2] = experiment: Improvement in liver fibrosis in Stelic C57BL/6 mouse model of streptozotocin-induced NASH assessed as NAS score at 10 mg/kg/day, po for 21 days (reference value: 4.6 +/- 0.7); assay type: functional
Mus musculus [3] = experiment: Effect on body weight in Stelic C57BL/6 mouse model of streptozotocin-induced NASH at 10 mg/kg/day, po for 21 days; assay type: ADME, organism-based; settings: in vivo, 504 h
Mus musculus [4] = experiment: Effect on ballooning in Stelic C57BL/6 mouse model of streptozotocin-induced NASH at 10 mg/kg/day, po for 21 days; assay type: ADME, organism-based; settings: in vivo, 504 h
Mus musculus [5] = experiment: Improvement in liver fibrosis in Stelic C57BL/6 mouse model of streptozotocin-induced NASH assessed as effect on liver Cd146 mRNA expression at 10 mg/kg/day, po for 21 days; assay type: functional, organism-based
Mus musculus [6] = experiment: Improvement in liver fibrosis in Stelic C57BL/6 mouse model of streptozotocin-induced NASH assessed as increase in plasma cholesterol at 10 mg/kg/day, po for 21 days; assay type: functional, organism-based
Mus musculus [7] = experiment: Improvement in liver fibrosis in Stelic C57BL/6 mouse model of streptozotocin-induced NASH assessed as effect on plasma AST level at 10 mg/kg/day, po for 21 days; assay type: functional, organism-based
Mus musculus [8] = experiment: Improvement in liver fibrosis in Stelic C57BL/6 mouse model of streptozotocin-induced NASH assessed as effect on liver Gfap mRNA expression at 10 mg/kg/day, po for 21 days; assay type: functional, organism-based
Mus musculus [9] = experiment: Effect on food intake in Stelic C57BL/6 mouse model of streptozotocin-induced NASH assessed as reduction in food intake at 10 mg/kg/day, po for 21 days; assay type: ADME, organism-based; set-up: scale not given: the % may be the effect or the level left; settings: in vivo, 504 h
Mus musculus [10] = experiment: Improvement in liver fibrosis in Stelic C57BL/6 mouse model of streptozotocin-induced NASH assessed as reduction in plasma triglyceride at 10 mg/kg/day, po for 21 days; assay type: functional, organism-based
Mus musculus [11] = experiment: Effect on liver weight in Stelic C57BL/6 mouse model of streptozotocin-induced NASH at 10 mg/kg/day, po for 21 days; assay type: ADME, organism-based; settings: in vivo, 504 h
Mus musculus [12] = experiment: Improvement in liver fibrosis in Stelic C57BL/6 mouse model of streptozotocin-induced NASH assessed as liver fibrosis score at 10 mg/kg/day, po for 21 days by Picrosirius ed staining based assay (reference value: 0.91 +/- 0.25); assay type: functional
Mus musculus [13] = experiment: Induction of hyperglycemia in Stelic C57BL/6 mouse model of streptozotocin-induced NASH at 10 mg/kg/day, po for 21 days; assay type: organism-based; settings: in vivo, 504 h

SMILES	Activity (L6)	EC50 [1]	also measured
COc1ccc(Nc2nc3nonc3nc2Nc2ccccc2F)cc1	52%	1600 nM	–
Cc1ccc(Nc2nc3nonc3nc2Nc2ccc(C)cc2)cc1	59%	> 20000 nM	–
Fc1cc(C(F)(F)F)ccc1Nc1nc2nonc2nc1Nc1ccc(C(F)(F)F)cc1F	–	< 1000 nM	–
CCOc1ccc(Nc2nc3nonc3nc2Nc2ccccc2F)cc1	–	3800 nM	–
Fc1ccccc1Nc1nc2nonc2nc1Nc1cccc(F)c1F	15%	500 nM	–
FC(F)(F)Oc1cccc(Nc2nc3nonc3nc2Nc2cccc(OC(F)(F)F)c2)c1	53%	1100 nM	–
Cc1ccccc1Nc1nc2nonc2nc1Nc1ccccc1F	58%	1100 nM	–
FC(F)(F)c1cc(Nc2nc3nonc3nc2Nc2cc(C(F)(F)F)cc(C(F)(F)F)c2)cc(C(F)(F)F)c1	–	6100 nM	–
O=C(Nc1ccc(Nc2nc3nonc3nc2Nc2ccccc2F)cc1)C(F)(F)F	–	4100 nM	–
Fc1ccc(C(F)(F)F)cc1Nc1nc2nonc2nc1Nc1cc(C(F)(F)F)ccc1F	–	< 1000 nM	–
Fc1cc(I)ccc1Nc1nc2nonc2nc1Nc1ccc(I)cc1F	–	8800 nM	–
FC(F)(F)c1cccc(Nc2nc3nonc3nc2Nc2cccc(C(F)(F)F)c2)c1	28%	700 nM	–
Cc1ccc(Nc2nc3nonc3nc2Nc2ccc(C)c(C)c2)cc1C	–	> 100000 nM	–
Fc1ccccc1Nc1nc2nonc2nc1Nc1cccc(C(F)(F)F)c1F	–	< 370 nM	–
Fc1ccc(Nc2nc3nonc3nc2Nc2ccccc2F)cc1	65%	2300 nM	–
Fc1ccccc1Nc1nc2nonc2nc1Nc1ccccc1	65%	2200 nM	–
Oc1ccc(F)c(Nc2nc3nonc3nc2Nc2ccccc2F)c1	45%	30000 nM	–
FC(F)(F)Oc1ccc(Nc2nc3nonc3nc2Nc2ccc(OC(F)(F)F)cc2)cc1	14%	< 5000 nM	–
Fc1ccccc1Nc1nc2nonc2nc1Nc1cccc(C(F)(F)F)c1	–	< 1000 nM	–
Cc1cccc(Nc2nc3nonc3nc2Nc2cccc(C)c2)c1	22%	2100 nM	–
FC(F)(F)c1ccccc1Nc1nc2nonc2nc1Nc1ccccc1C(F)(F)F	39%	1000 nM	–
FC(F)(F)Oc1ccc(Nc2nc3nonc3nc2Nc2ccc(OC(F)(F)F)c(Br)c2)cc1Br	–	2200 nM	–
COc1ccc(Nc2nc3nonc3nc2Nc2ccc(OC)cc2)cc1	14%	> 100000 nM	–
CCOc1ccccc1Nc1nc2nonc2nc1Nc1ccccc1F	15%	5600 nM	–

SMILES	Activity (L6)	EC50 [1]	also measured
Fc1ccccc1Nc1nc2nonc2nc1Nc1cc(C(F)(F)F)cc(C(F)(F)F)c1	–	< 370 nM	–
Fc1ccccc1Nc1nc2nonc2nc1Nc1ccccn1	20%	9000 nM	–
Cc1ccccc1Nc1nc2nonc2nc1Nc1ccccc1C	–	2300 nM	–
Fc1ccccc1Nc1nc2nonc2nc1Nc1cccc(OC(F)(F)F)c1	8%	600 nM	–
Fc1cc(F)c(Nc2nc3nonc3nc2Nc2c(F)cc(F)cc2F)c(F)c1	–	1100 nM	–
CCc1ccc(Nc2nc3nonc3nc2Nc2ccc(CC)cc2)cc1	–	3900 nM	–
Fc1ccccc1Nc1nc2nonc2nc1NC1CCCCC1	–	13400 nM	–
COc1cccc(Nc2nc3nonc3nc2Nc2cccc(OC)c2)c1	43%	> 100000 nM	–
Fc1ccccc1Nc1nc2nonc2nc1NCCC(F)(F)F	–	> 100000 nM	–
C1CCC(Nc2nc3nonc3nc2NC2CCCC2)C1	20%	45000 nM	–
Fc1cc(Nc2nc3nonc3nc2Nc2ccc(C(F)(F)F)c(F)c2)ccc1C(F)(F)F	–	1700 nM	–
Fc1ccc(Nc2nc3nonc3nc2Nc2ccccc2F)c(F)c1	22%	300 nM	–
Fc1cc(Br)ccc1Nc1nc2nonc2nc1Nc1ccc(Br)cc1F	–	< 3000 nM	–
Fc1ccccc1Nc1nc2nonc2nc1Nc1ccc(C(F)(F)F)cc1	–	270 nM	–
Cc1ccc(Nc2nc3nonc3nc2Nc2ccccc2F)cc1	–	2100 nM	–
CCOc1cccc(Nc2nc3nonc3nc2Nc2cccc(OCC)c2)c1	45%	10100 nM	–
Cc1cccc(Nc2nc3nonc3nc2Nc2ccccc2F)c1	–	1500 nM	–
Fc1ccccc1Nc1nc2nonc2nc1Nc1ccccc1OC(F)(F)F	67%	1700 nM	–
Fc1ccccc1Nc1nc2nonc2nc1Nc1ccccc1C(F)(F)F	57%	1400 nM	–
COc1cccc(Nc2nc3nonc3nc2Nc2ccccc2F)c1	–	830 nM	–
CCCc1nc2c(C)cc(-c3nc4ccccc4n3C)cc2n1Cc1ccc(-c2ccccc2C(=O)O)cc1 [TELMISARTAN]	–	–	Activity (Mus musculus [2]): 2.9; Activity (Mus musculus [3]): Toxic; Activity (Mus musculus [4]): Non-Toxic; Activity (Mus musculus [5]): inactive; Activity (Mus musculus [6]): Active; Activity (Mus musculus [7]): inactive; Activity (Mus musculus [8]): inactive; Activity (Mus musculus [9]): 23%; Activity (Mus musculus [10]): Active; Activity (Mus musculus [11]): Toxic; Activity (Mus musculus [12]): 0.6; Activity (Mus musculus [13]): Toxic
Fc1ccccc1Nc1nc2nonc2nc1Nc1ccc(OC(F)(F)F)cc1	–	1300 nM	–
CCOc1cccc(Nc2nc3nonc3nc2Nc2ccccc2F)c1	28%	2200 nM	–
Fc1cc(F)cc(Nc2nc3nonc3nc2Nc2cc(F)cc(F)c2)c1	–	< 1000 nM	–
